Sampled rows, rich in hits. Any-hit rate of the full collection: about 3.7%.
KCNQ1 inh: inhibitors of human KCNQ1 potassium channel. 1.3% of 310,000 active. B-score at 10 µM. CHO-K1 KCNQ1, FluxOR thallium flux fluorescence; active compounds read high. AID 2642. P51787;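 active = compounds whose thallium flux B-score, printed positive for inhibition, exceeds three library SD while starting fluorescence stays within three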;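 also: channel opened by potassium depolarization with thallium stimulus after 20 min compound exposure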
KCNK9 block: human KCNK9 channel inhibition; Q9NPC2; HEK293 KCNK9, FluxOR thallium flux fluorescence; active compounds read low; B-score at 10 µM; 1.2% of 310,000 active; AID 488922;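 active = ratio B-score over 3 SD below the library mean, with starting fluorescence within 5 SD of its mean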;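 also: negative B-score means less thallium flux so channel inhibition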
Target sequence (Q9NPC2 whole entry, looked up): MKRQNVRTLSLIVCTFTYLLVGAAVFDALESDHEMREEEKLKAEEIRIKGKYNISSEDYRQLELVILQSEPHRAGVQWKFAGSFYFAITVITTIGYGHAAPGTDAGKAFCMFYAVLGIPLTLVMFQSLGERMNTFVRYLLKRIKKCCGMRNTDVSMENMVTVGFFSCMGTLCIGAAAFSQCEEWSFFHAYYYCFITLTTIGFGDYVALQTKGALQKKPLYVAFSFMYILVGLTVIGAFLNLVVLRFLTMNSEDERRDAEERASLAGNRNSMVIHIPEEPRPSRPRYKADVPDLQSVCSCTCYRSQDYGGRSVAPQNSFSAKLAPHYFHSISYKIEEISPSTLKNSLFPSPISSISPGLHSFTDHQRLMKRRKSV
KCNQ1 act: potentiators or activators of human KCNQ1 potassium channel | CHO-K1 KCNQ1, thallium flux FluxOR fluorescence; active compounds read high | B-score at 10 µM | 0.35% of 310,000 active;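 active = fluorescence ratio B-score, a plate-corrected score, at least three library SD, with initial intensity B-score within 5 SD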
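Schedule – 37 °C overnight plating, 90-min dark dye load, 20-min compound pretreatment · System – stable KCNQ1 CHO-K1 line · Probe or stimulus – thallium- and potassium-containing depolarizing buffer · Measured by – kinetic FluxOR fluorescence, 10 s baseline plus 110 s post-stimulus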
KCNK3 inh: human KCNK3 channel inhibition, primary screen; O14649; CHO-KCNK3 thallium flux, FluxOR fluorescence; active compounds read low; B-score at 10 µM; 0.84% of 340,000 active; AID 602410;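 active = B-score under library mean minus 4 SD, starting fluorescence ratio at most library mean plus 5 SD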;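 also: more negative B-score means stronger inhibition of thallium flux through KCNK3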
hERG rescue: shields human hERG channel from block by proarrhythmic agents; Q12809; 0.51% of 310,000 active; CHO-hERG, FluxOR thallium flux, dofetilide IC70 present; activation (rescue from dofetilide block), less the hit threshold, % at 10 µM;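 active = activation above the mean of controls blocked by dofetilide plus 5 SD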;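 also: thallium influx through hERG after potassium depolarization seen as dye fluorescence rise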
Kir21 inh: blocks the mouse Kir2.1 inward-rectifier potassium channel; P35561; HEK293-Kir2.1, FluxOR thallium flux fluorescence; active compounds read low; B-score at 10 µM; 0.85% of 310,000 active;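 active = fluorescence ratio B-score at or below minus 3 SD of library scores, with starting-brightness B-score within 2 SD, cut at about -4.2 in these data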;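 also: channel flux triggered by added potassium and thallium sulfate stimulus; B-score of peak minus minimum fluorescence over baseline after thallium stimulus; more negative B-score means stronger Kir2.1 block with less thallium influx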
Numbers without * were called inactive; i = inactive; / = not tested or not shown.

SMILES	KCNQ1 inh	KCNK9 block	KCNQ1 act	KCNK3 inh	hERG rescue	Kir21 inh
CC(=O)Nc1ccc(S(=O)(=O)NCC2(N3CCOCC3)CCCCC2)cc1	/	/	/	i	/	/
Nc1ccc(N=Nc2ccccc2O)c(N)c1	i	i	i	i	-10.2	-0.04
O=Cc1cccc(OC(=O)Nc2ccccc2)c1	i	i	i	i	-10.4	1.32
CCN(C(=O)CCc1nc(-c2ccc(OC)cc2)no1)c1cc(OC)ccc1OC	i	-7.55*	i	i	-8.2	-0.78
O=C(CCCN1C(=O)c2ccccc2C1=O)OC1CSCC1NC(=O)c1ccccc1 (configuration not stated)	i	i	i	i	-7.6	-2.09
C=CCNc1nc2c(c(=O)[nH]c(=O)n2C)n1CCOc1ccccc1	i	i	i	i	-9.1	1.56
O=[N+]([O-])c1cc([N+](=O)[O-])c2cccnc2c1Oc1ccccc1O	8*	i	i	i	-39.8	-8.86*
COc1ccc2c(c1)OC[C@H]1[C@H]2N2C(=O)c3cc(Br)ccc3NC(=O)[C@@]2(C)[C@H]1c1ccccc1	/	/	/	i	/	/
Cc1ccc(NC2CCCN(C(=O)CN3C(=O)CSC3=O)C2)cc1C (configuration not stated)	i	i	i	i	-12.8	-0.29
O=C(N/N=C/c1cn(-c2ccccc2)nc1-c1cccs1)c1ccc(Cl)cc1	i	i	i	i	-14.8	-2.28
Cc1ccc(NC(=O)CN(C)C(=O)C(Sc2ccccc2)c2ccccc2)cc1 (configuration not stated)	/	/	/	i	/	/
O=C(NNC(=S)NC(=O)c1ccc(Br)cc1)c1cccc([N+](=O)[O-])c1	i	i	21*	i	-1.1	0.01
COc1cc(CNCCc2ccccc2)ccc1OCc1ccc(Cl)nc1	i	i	i	i	-10.9	-6.4*
Cc1cc(-c2nn(-c3ccccc3F)cc2CN2CCC(O)CC2)c(C)s1	i	i	i	i	-10.2	-1.04
Cc1ccccc1-c1cc(C(=O)NCc2cccc(C(F)(F)F)c2)nn1CC1CC(c2cccc([N+](=O)[O-])c2)=NO1 (configuration not stated)	/	/	/	i	/	/
Cc1cc(C)c(C)c(S(=O)(=O)NCCCN2CCCC2=O)c1C	i	i	i	i	-4.5	-1.62
O=C(Nc1cc([N+](=O)[O-])c2[nH]c(=O)c3ccccc3c2c1)C(F)(F)F	/	/	/	i	/	/
Cc1cc(C)n(CCC(=O)N/N=C/c2ccc(Cl)c([N+](=O)[O-])c2)n1	7*	i	i	i	-12.1	-0.8
CC(C)CC(=O)NC(=S)Nc1nc(-c2cccc3ccccc23)cs1	i	i	34*	i	0.4	-0.17
Cc1[nH]c2ccccc2c1/C=N/NC(=S)NCc1ccccc1	6*	i	i	i	-3.6	1.65
CN(Cc1ccccc1)C(=O)c1cccc(NC(=O)Cc2cccc(NC(=O)C3CCN(C(=O)c4ccccc4)CC3)c2)c1	/	/	/	i	/	/
Cn1c(=O)c2c(ncn2CC(=O)OCc2ccccc2)n(C)c1=O	i	i	i	i	5.3*	2.83
CCN(CC)c1ccc(/C=C/c2ccc3ccc(OC)cc3[n+]2CC)cc1	i	-7.11*	i	-13.1*	-40.6	-15.9*
CC(CC1C(C#N)=C(N)SC(N)=C1C#N)c1ccccc1 (configuration not stated)	7*	i	i	i	-8.9	0.5
CCOc1ccc(C2C(C(=O)OC)=C(C)N=C3SCCC(=O)N32)cc1OCC (configuration not stated)	i	i	i	-8.82*	-5.2	0.59
CCC(=O)C1CCCN(C(=O)c2ccc(OC3CCN(C(=O)CCOC)CC3)cc2)C1 (configuration not stated)	i	i	i	i	-9.3	1.48
Cc1ccc(-n2cccc2C(=S)N=P(N(C)C)(N(C)C)N(C)C)cc1	i	-7.6*	i	i	-11.1	-11.5*
CN(C)CCNC(=O)c1cc2sc3ccccc3c2s1	i	i	i	i	-11.6	-4.21*
CCN(CC)CCNC(=O)C1CCN(S(=O)(=O)c2c(C)noc2/C=C/c2ccccc2F)CC1	i	i	i	i	-11.8	-4.59*
